The source of these data is ChEMBL document CHEMBL1141015, “Discovery of diacylphloroglucinols as a new class of GPR40 (FFAR1) agonists” (Bioorg Med Chem Lett, 2008).

As a reminder, the EC50 is the concentration that produces a half-maximal response. Read a high EC50 as a need for much substance.

Test [1] concerns the target T1, Free fatty acid receptor 1 (Homo sapiens, UniProt O14842). Kind of test: Agonist activity at human GPR40 expressed in CHOK1 cells assessed as effect on calcium flux at 10 uM by fluorescence assay. The test is classed as functional, cell-based. The conditions noted are these: CHO-K1. The procedure, abridged: (§1)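 CHO K1 cells stably transfected with hGPR40 (vector pCDN), seeded 10,000 cells/well on poly-D-lysine plates, 48 h culture; loaded 1 h with 2.5 µM Fluo-4AM in 10 mM Hepes, 2.5 mM probenecid, HBSS pH 7.5, washed thrice, 37 °C; Ca²⁺ flux read on FlexStation as fold over control; mock-transfected CHO K1 cells run in parallel for specificity.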

Test [2] has as its target T1, Free fatty acid receptor 1. Briefly: Activity at human GPR40 expressed in CHOK1 cells assessed as inhibition of linoleic acid-induced calcium flux by fluorescence assay. The test is classed as functional, cell-based. The settings on record: CHO-K1. On the technique in general: A change in cytosolic calcium serves as a functional read-out for many receptors and channels.

Test [3] addresses T1, Free fatty acid receptor 1. Briefly: Agonist activity at human GPR40 expressed in CHOK1 cells assessed as fold increase in calcium flux at 10 uM by fluorescence assay relative to control. The settings on record: CHO-K1. It counts as functional, cell-based. The procedure, abridged: as §1
The subject of another test is HIT-T15. Briefly: Induction of insulin secretion in Syrian golden hamster HIT-T15 cells at 10 uM. It counts as functional, cell-based. The conditions noted are these: Mesocricetus auratus. The procedure, abridged: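 HIT-T15 hamster pancreatic cells treated with 10 µM compound; insulin secretion measured, with linoleic acid as reference.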
Test [4] deals with T1, Free fatty acid receptor 1. Kind of test: Agonist activity at human GPR40 expressed in CHOK1 cells assessed as maximal response at 10 uM by fluorescence assay relative to linoleic acid. The test is classed as functional, cell-based. The conditions noted are these: CHO-K1. The method in brief: as §1
The target in test [5] is T1, Free fatty acid receptor 1. Kind of test: Agonist activity at human GPR40 expressed in CHOK1 cells by fluorescence assay. The test is classed as functional, cell-based, CHO-K1. The method in brief:
as §1

Test [6] deals with T1, Free fatty acid receptor 1. Kind of test: Agonist activity at GPR40 at 100 uM. The test is classed as functional.
In test [7] the target is T1, Free fatty acid receptor 1. Kind of test: Agonist activity at GPR40. It counts as functional.
In test [8] the target is T1, Free fatty acid receptor 1. Kind of test: Activation at GPR40 expressed in HEK293 cells at 100 uM by calcium mobilization-based FLIPR assay. It counts as functional, cell-based.
Test [9] addresses T1, Free fatty acid receptor 1. Kind of test: Agonist activity at GPR40 expressed in CHO cells by FLIPR assay. The test is classed as functional, cell-based. The method in brief:
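CHO-K1 cells stably transfected with hGPR40 (pCDN vector), seeded and grown 48 h, loaded 1 h with Fluo-4AM in 10 mM Hepes/Ca²⁺/2.5 mM probenecid HBSS pH 7.5, washed thrice, held at 37 °C. FlexStation calcium flux read as fold over control. EC50 from dose–response curves; efficacy as % of maximal linoleic acid response. Mock-transfected CHO-K1 run in parallel.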

In test [10] the target is Free fatty acid receptor 1 (Mus musculus, UniProt Q76JU9). Briefly: Agonist activity at mouse GPR40 expressed in HEK293 cells. It counts as functional, cell-based.
Sequence of Free fatty acid receptor 1 (Mus musculus, UniProt Q76JU9) (Q76JU9 whole entry): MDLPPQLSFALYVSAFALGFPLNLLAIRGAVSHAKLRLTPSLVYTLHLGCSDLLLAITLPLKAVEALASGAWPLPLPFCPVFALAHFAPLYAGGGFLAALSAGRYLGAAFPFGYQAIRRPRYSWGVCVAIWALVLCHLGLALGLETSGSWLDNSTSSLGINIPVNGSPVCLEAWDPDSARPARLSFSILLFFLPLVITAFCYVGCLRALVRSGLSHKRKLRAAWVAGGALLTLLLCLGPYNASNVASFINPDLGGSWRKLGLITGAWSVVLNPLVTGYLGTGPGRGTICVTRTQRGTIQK

SMILES strings stand for the structures. The source made the active and inactive calls. The rule behind the calls is not given here.

T1 sequence (O14842 whole entry): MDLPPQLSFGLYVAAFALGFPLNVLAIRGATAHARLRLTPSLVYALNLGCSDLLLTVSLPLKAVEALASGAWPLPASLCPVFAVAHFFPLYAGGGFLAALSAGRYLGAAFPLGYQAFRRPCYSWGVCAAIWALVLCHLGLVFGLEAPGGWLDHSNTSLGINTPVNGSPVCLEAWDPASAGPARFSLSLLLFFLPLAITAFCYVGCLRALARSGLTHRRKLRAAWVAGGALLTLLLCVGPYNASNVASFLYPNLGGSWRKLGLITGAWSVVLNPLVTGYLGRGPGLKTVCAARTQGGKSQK

Turning to `CCCCCCCCCCCCCCCC(=O)c1c(O)cc(O)c(C(=O)CCCCCCCCCCCCCCC)c1O`, the outcome in test [1] and in [2] was inactive. The fold change (FC) in test [3] was found to be 1.02.
Turning to `CC(C)CC(=O)c1c(O)cc(O)c(C(=O)CC(C)C)c1O`, the result (in [1]; with HIT-T15) was Active. The Activity in [4] came to 102%. In test [5], this compound registered an EC50 of 6000 nM. In addition, the fold change (FC) in test [3] worked out at 1.89.
The compound `Cc1cc(OCC2(C)COC2)cc(C)c1-c1cccc(COc2ccc(C3CC3C(=O)O)cc2)c1` (stereo unspecified) gave an Activity in test [6] of 119%.
In turn, `Cc1cccc(C)c1-c1cccc(COc2ccc(Cn3oc(=O)[nH]c3=O)cc2)c1` showed an EC50 in test [7] of 260 nM.
As to `CCCCCCCCCCCCCCCCCC(=O)c1c(O)cc(O)c(C(=O)CCCCCCCCCCCCCCCCC)c1O`, the result in [1] and in [2] was inactive. Also, the fold change (FC) in [3] was 1.19.
As for `O=C(O)CCc1ccc2oc(Nc3cccc(Cl)c3Cl)nc2c1`, the Activity in test [8] is 111%.
In the case of `O=C(CCl)c1c(O)cc(O)c(C(=O)CCl)c1O`, the outcome in test [1] and in test [2] was inactive. In addition, the fold change (FC) in test [3] came to 1.21.
As for `O=C(O)CCc1ccc(OCc2ccc(CC(CCc3ccccn3)c3nc(-c4ccccc4)cs3)cc2)cc1` (stereo unspecified), it took 19 nM to reach a half-maximal effect in test [7] (EC50).
For the compound `CCCCOc1cc(O)c(C(=O)CC(C)C)c(O)c1C(=O)CC(C)C`, the outcome in [1] and in [2] was inactive. Further, the fold change (FC) in [3] stood at 1.02.
Take `CC(C)CC(=O)c1c(O)cc(O)cc1O`: the result in test [1] and in test [2] was inactive. Further, the fold change (FC) in test [3] worked out at 1.12.
As to `CCCCOc1cc(OCCCC)c(C(=O)CC(C)C)c(O)c1C(=O)CC(C)C`, the result in test [1] and in [2] was inactive. Besides, the fold change (FC) in test [3] is 1.35.
As for `CC(C)CC(=O)c1c(O)cc(OCCO)c(C(=O)CC(C)C)c1O`, the outcome in test [1] and in [2] was inactive. In addition, in test [3], the fold change (FC) came to 1.02.
With `CC(C)C(=O)c1c(O)cc(O)c(C(=O)C(C)C)c1O`, the outcome (in test [1]; in the test on HIT-T15) was Active. Moreover, the Activity in test [4] is 88.7%. For the same compound, the midpoint of the response in test [5], the EC50, lay at 8000 nM. The fold change (FC) in test [3] is 2.31.
As to `O=C(O)CCCC(=O)c1c(O)cc(O)cc1O`, the outcome in test [1] and in test [2] was inactive. Moreover, the fold change (FC) in [3] worked out at 1.
As to `CCCCCCCC(=O)c1c(O)cc(O)c(C(=O)CCCCCCC)c1O`, the result in [1] and in [2] was inactive. In addition, in test [3], the fold change (FC) was 1.21.
With `O=C(/C=C/C(=O)c1c(O)cc(O)cc1O)c1c(O)cc(O)cc1O`, the result in test [1] and in [2] was inactive. Also, in test [3], the fold change (FC) was found to be 1.01.
On to `CCCCOc1cc(O)c(C(=O)CC(C)C)c(OCCCC)c1C(=O)CC(C)C`, for which the outcome in [1] and in test [2] was inactive. Further, in test [3], the fold change (FC) is 1.46.
On to `O=C(O)[C@H]1[C@@H]2Oc3cc(Oc4ccc(C(F)(F)F)cc4Cl)ccc3[C@@H]21`, for which the 50% effective concentration (EC50) in test [9] turned out to be 0.1 nM.
Consider `CC(C)CC(=O)c1c(O)cc(O)c(C(=O)CCCC(=O)O)c1O`, for which the outcome in test [1] and in test [2] was inactive. In addition, in [3], the fold change (FC) turned out to be 1.
Take `CCCCCCCCCCCC(=O)c1c(O)cc(O)c(C(=O)CCCCCCCCCCC)c1O` [DIDODECANOYLPHLOROGLUCINOL]: the result (in [1]; in the test with HIT-T15) was Active. Further, the Activity in [4] turned out to be 100%. Besides, the EC50 in test [5] is 70 nM. Besides, the fold change (FC) in [3] turned out to be 2.33.
Consider `CCCCc1c(O)c(C(=O)CC(C)C)c(O)c(C(=O)CC(C)C)c1O`, for which the result in test [1] was Active. In addition, the Activity in test [4] worked out at 84.5%. The EC50 in test [5] stood at 970 nM. Moreover, in test [3], the fold change (FC) turned out to be 2.12.
With `CCCCCCCCC1SC(=O)NC1=O` (stereo unspecified), the EC50 in [10] is 7940 nM.
On to `CCCCC/C=C\C/C=C\CCCCCCCC(=O)O` [LINOLEIC ACID], for which the result in test [1] was Active. The half-maximal effective concentration (EC50) in test [7] and in test [5] was 540 nM each time. The fold change (FC) in test [3] is 2.55.
In the case of `O=C(O)CCCCCCCNc1ncc(-c2ccccc2)c(-c2ccccc2)n1`, the Activity in [8] was found to be 104%.
Consider `CC(C)CC(=O)c1c(O)c(Cc2c(O)c(C(=O)CC(C)C)c(O)c(C(=O)CC(C)C)c2O)c(O)c(C(=O)CC(C)C)c1O`, for which the outcome in [1] and in test [2] was inactive. Also, the fold change (FC) in test [3] was found to be 1.11.
Turning to `CCCCOc1ccc(C)cc1-c1ccc(COc2ccc3c(c2)CCC[C@H]3CC(=O)O)cc1`, the 50% effective concentration (EC50) in [9] is under 100 nM.
Turning to `CC#CC(CC(=O)O)c1ccc(OC2CCc3cc(-c4cccs4)ccc32)cc1` (stereo unspecified), the half-maximal effective concentration (EC50) in [7] stood at 10 nM.
